Experimental data from ChEMBL document CHEMBL1144509, “Identification of some novel AHAS inhibitors via molecular docking and virtual screening approach” (Bioorg Med Chem, 2007).
Peptide text beside a SMILES is read from it.

Key:
[1] = test system: Brassica rapa subsp. oleifera; assay: Herbicidal activity against Brassica campestris L assessed as inhibition of rape root growth at 10 ug/ml; assay type: functional
Outline: (§1)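 Rape seeds pre-soaked 4 h in distilled water, then set on filter paper in 6-cm dishes wetted with 2 ml test solution, usually 10 seeds per plate, duplicate plates. Germination in the dark for 72 h at 28 (±1) °C. Mean length of 10 roots measured. Percent inhibition calculated against distilled-water controls.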

[2] = test system: Brassica rapa subsp. oleifera; assay: Herbicidal activity against Brassica campestris L assessed as inhibition of rape root growth at 100 ug/ml; assay type: functional; outline: as §1
[3] = Inhibition of Arabidopsis thaliana AHAS
Outline: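 Purified recombinant plant AHAS. Colorimetric assay in 50 mM potassium phosphate pH 7.0 with 50 mM pyruvate, 1 mM thiamine diphosphate, 10 mM MgCl2 and 10 µM FAD, compounds given as emulsions, 30 min at 37 °C. Stopped with 10% H2SO4, then 60 °C for 15 min to convert acetolactate to acetoin. Acetoin developed with 0.5% creatine and 5% α-naphthol for 15 min at 60 °C, read at A525.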

Row | Ki [3] [µM] | SMILES | inhibition at 10 µg/mL [1] [%] | inhibition at 100 µg/mL [2] [%]
1 |  | O=C(O)Cc1cccc(CC(=O)O)c1 | 0 | 2.6
2 |  | O=C(NC(Cc1c[nH]cn1)C(=O)O)OCc1ccccc1 (stereo unspecified) | 0 | 0
3 |  | O=C(O)CC(NC(=O)OCc1ccccc1)C(=O)O (stereo unspecified) | 0 | 0
4 | 15.2 | O=C(O)c1ccc(SSc2ccc(C(=O)O)cn2)nc1 | 6 | 12.1
5 |  | O=C(O)c1cccc(F)c1C(=O)O | 0 | 0
6 |  | NC(=O)CCC(NC(=O)OCc1ccccc1)C(=O)O (stereo unspecified) | 0 | 6.3
7 |  | NC(=O)CCC(NC(=O)OCC1c2ccccc2-c2ccccc21)C(=O)O (stereo unspecified) | 0 | 13.9
8 |  | CC(O)C(NC(=O)OCC1c2ccccc2-c2ccccc21)C(=O)O (stereo unspecified) | 0 | 25.7
9 |  | O=C(O)c1cc(-c2cc(C(=O)O)c3ccccc3n2)nc2ccccc12 | 0 | 1.4
10 |  | CC(NC(=O)OCC1c2ccccc2-c2ccccc21)C(=O)O (stereo unspecified) | 0 | 12.9
11 |  | O=C(O)C(Cc1ccc(O)cc1)NSc1ccccc1[N+](=O)[O-] (stereo unspecified) | 0 | 0
12 | 90.7 | O=C(O)C(Cc1c[nH]c2ccccc12)NSc1ccccc1[N+](=O)[O-] (stereo unspecified) | 60.5 | 74.8
13 |  | N[C@@H](Cc1ccc(O)cc1)C(=O)N[C@@H](Cc1ccccc1)C(=O)O (H-Tyr-Phe-OH) | 0 | 0
14 | 42.1 | O=C1/C(=C2\Nc3ccc(S(=O)(=O)O)cc3C2=O)Nc2ccc(S(=O)(=O)O)cc21 [INDIGOTINDISULFONATE] | 0 | 0
